# Screening data (PubChem BioAssay)
# CSC inhib: cancer stem cell inhibition | inhibition, % at 7.5 µM | 300,000 compounds, 1.1% hits | cancer stem cell-like cells viability, luminescence; in the data active = inhibition above about 75%; inconclusive = no clear call, values can overlap the other calls; tested in HMLE shEcad cells
# T cruzi inh: blocks replication of Trypanosoma cruzi; inhibition, % (test concentration not listed); T. cruzi beta-gal in NIH3T3, luminescence, 90 h; 300,000 compounds, 1.4% hits; AID 1885;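 active = mean inhibition across valid replicates above about 55%, limit read from the data; inconclusive = mean below that limit but half or more replicates reach it; inactive = mean below it, under half of replicates reach it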;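 also: signal also drops with host cell toxicity which is not excluded here; 0% = plate median of DMSO wells and 100% = zero luminescence signal; higher percent means less beta-gal luminescence so fewer parasites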
#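 compound dosing = single 50 nL compound addition per well in DMSO | material = NIH/3T3 host cells with β-galactosidase reporter T. cruzi | input = 5,000 host fibroblasts per well | timing = ≥90 h infection period, 3 h prior cell attachment | read-out basis = percent inhibition of parasite-derived β-gal signal | detection = GalScreen β-gal luminescence, detergent lysis, 60 min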
# Calb FLC: C. albicans growth modulation with fluconazole; C. albicans CaCi-2 (fluconazole-resistant clinical isolate) + fluconazole, Alamar Blue growth, 48 h; growth inhibition, % (test concentration not listed); 300,000 compounds, 0.57% hits;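 active = growth inhibition above about 58% in most replicates, limit read from the data, passing the limit was not always enough; inconclusive = exactly half the replicates above a set limit; inactive = most replicates below a set limit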;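 also: all wells also contain fluconazole at 8 µg/ml as a sub-toxic cotreatment; 0% = median of DMSO wells and 100% = median of geldanamycin control wells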
# SKKanGAS inh: blocks kanamycin growth of S. pyogenes SKKanGAS strain; BacTiter-Glo, 6 h; inhibition, % at 7.5 µM; 300,000 compounds, 1.3% hits;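 active = mean replicate score, as percent of positive control median, at least 50; inconclusive = mean below 50 but one replicate at or above 50; inactive = mean and every replicate below 50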;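 also: strain carries kanamycin resistance gene driven by streptokinase promoter and grows in 40 µg/ml kanamycin; loss of luminescence reflects streptokinase promoter inhibition or plain growth inhibition; 0% = median of DMSO wells and 100% = positive control at its reference dose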
# Beta apoptosis: blocks beta cell apoptosis. INS-1E cytokine-induced death, ATP luminescence, 48 h; percent of positive-control rescue, neutral wells zero. protection from apoptosis, % (no concentration beside the values). 300,000 compounds, 0.8% hits;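 active = Every replicate reaches about 75%, or at least half do and their mean reaches it too, limit read from the data; inconclusive = At least half of replicates reach the limit but their mean does not; inactive = Under half of replicates reach the limit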;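 also: 0% = cytokine-treated negative control wells and 100% = positive control rescue; higher means more ATP so stronger rescue from cytokine killing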
# Mdm2 MdmX PPI: inhibitors of human Mdm2/MdmX interaction; O15151+Q00987; SaOS-2 split-luciferase Mdm2/MdmX complementation, luminescence; inhibition, % at 8 µM; 330,000 compounds, 3% hits; AID 485346;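 active = inhibition of at least 50% at 8 µM in the primary screen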
# Target sequence (O15151 whole entry, looked up): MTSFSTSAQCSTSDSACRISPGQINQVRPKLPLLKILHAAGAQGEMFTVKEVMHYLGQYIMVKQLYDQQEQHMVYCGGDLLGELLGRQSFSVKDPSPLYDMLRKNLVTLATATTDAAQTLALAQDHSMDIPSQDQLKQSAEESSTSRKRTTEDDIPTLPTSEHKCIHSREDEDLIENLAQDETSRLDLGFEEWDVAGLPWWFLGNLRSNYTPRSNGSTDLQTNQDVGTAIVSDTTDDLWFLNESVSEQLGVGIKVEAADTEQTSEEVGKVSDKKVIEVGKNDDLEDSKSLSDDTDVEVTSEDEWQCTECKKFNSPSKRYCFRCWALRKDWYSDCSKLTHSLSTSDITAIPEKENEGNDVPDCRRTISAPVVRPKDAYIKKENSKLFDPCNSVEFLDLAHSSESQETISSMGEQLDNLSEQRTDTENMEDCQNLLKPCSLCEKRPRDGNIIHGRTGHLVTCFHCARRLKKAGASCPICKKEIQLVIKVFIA
# Target sequence (Q00987 whole entry, looked up): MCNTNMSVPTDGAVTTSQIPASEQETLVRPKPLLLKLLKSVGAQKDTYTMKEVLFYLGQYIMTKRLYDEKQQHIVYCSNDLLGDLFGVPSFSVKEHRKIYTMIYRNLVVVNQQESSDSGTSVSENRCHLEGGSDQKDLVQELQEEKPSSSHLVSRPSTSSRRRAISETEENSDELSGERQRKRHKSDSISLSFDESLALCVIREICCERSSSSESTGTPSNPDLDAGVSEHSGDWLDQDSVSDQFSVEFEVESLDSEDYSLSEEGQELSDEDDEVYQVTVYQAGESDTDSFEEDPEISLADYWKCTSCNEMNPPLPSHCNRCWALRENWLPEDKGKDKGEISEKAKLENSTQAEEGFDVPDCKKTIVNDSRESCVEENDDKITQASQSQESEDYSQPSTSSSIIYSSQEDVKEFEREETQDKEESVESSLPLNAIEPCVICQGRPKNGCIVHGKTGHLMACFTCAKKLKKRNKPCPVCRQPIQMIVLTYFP
# Mdm2 MdmX conf: confirmation of human Mdm2/MdmX interaction inhibitors. shares compounds with Mdm2 MdmX PPI. Mdm2-MdmX binding, luminescent assay. inhibition, % at 8 µM. 10,000 compounds, 55% hits; in the data active = inhibition above about 40%
# FLuc counter: full-length luciferase inhibition in Mdm2/MdmX counter-screen; shares compounds with Mdm2 MdmX PPI; SaOS-2 full-length luciferase counterscreen, luminescence; inhibition, % at 8 µM; 6,200 compounds, 77% hits; AID 504607;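 active = mean inhibition at 8 µM reaching about 37%, which flags the compound as non-specific, limit read from the data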;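 also: p53-null SaOS-2 cells with luciferase driven by a doxycycline-inducible promoter; compound on cells about two nights before reading with doxycycline added after day one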
# * marks the source's active call; other numbers are inactive results; ? = inconclusive; . = no result shown. Most compounds without a hit are left out; they make up all but 5.7% or so of the library.
SMILES,CSC inhib,T cruzi inh,Calb FLC,SKKanGAS inh,Beta apoptosis,Mdm2 MdmX PPI,Mdm2 MdmX conf,FLuc counter
COc1cc(/C=N/n2cnc3scc(-c4cccs4)c3c2=O)cc(OC)c1OC,55,19,-10,20,8,61*,36,.
COC(=O)[C@@]12CCCCN1[C@H](c1ccc(-c3ccc(Cl)c(Cl)c3)c(OC)c1)[C@H]1C(=O)N(C)C(=O)[C@H]12,.,.,.,.,16,65*,42*,44*
NC(=O)C1CCN(C(=O)c2cc(Cl)c3c(c2)OCCO3)CC1,-5,.,.,.,-5,3,.,.
O=[N+]([O-])c1cccnc1S(=O)(=O)c1ccccc1,16,68*,92*,4,65,92*,65*,58*
COCCCNC(=O)c1ccc(S(=O)(=O)c2ccc(C)cc2)c(NC(C)=O)c1,.,-11,0,2,.,23,.,.
CCOC(=O)N1CCN(S(=O)(=O)c2ccc(C)c(C)c2)CC1,.,-13,-5,-4,-8,13,.,.
CCOc1ccc(C(=O)Nc2cc(-c3nc4ccccc4[nH]3)ccc2C)cc1[N+](=O)[O-],20,18,-1,6,0,45,.,.
Cc1nc2c3cc(F)ccc3n(CCN3CCCCC3)c2s1,65,2,4,-1,60,56*,56*,68*
O=C(Nc1cccc(S(=O)(=O)NC2=NCCC2)c1)c1ccccc1OC(F)F,6,4,-3,0,-3,29,.,.
CCc1ccc(NC(=O)CCC(=O)c2ccccc2)cc1,-3,-11,-2,0,-2,6,.,.
COc1cc(/C=N/Nc2nnc3c(n2)[nH]c2ccccc23)ccc1O,4,-16,6,7,-1,.,.,.
Cc1sc2nc(SCC(=O)C(C)(C)C)n(Cc3ccco3)c(=O)c2c1C,63,21,-1,45,9,37,.,.
O=CC1=C(c2ccccc2)Oc2ccccc2O1,62,-22,3,8,52,57*,8,.
COc1cc(CCC(=O)Nc2ccc(C)c(S(=O)(=O)N3CCCCCC3)c2)cc(OC)c1OC,.,.,.,.,14,35,.,.
Cc1nn(-c2ccccc2)c(Cl)c1C1C(C#N)=C(N)Oc2n[nH]c(C)c21 (configuration not stated),10,-14,7,-11,2,53*,23,.
COc1ccc(OCc2cccc(C(=O)Nc3cc(C)on3)c2)cc1,6,-10,?,-5,6,50,37,.
Cc1ccccc1NC(=O)Cc1nc(COC(=O)c2ccc(S(C)(=O)=O)c([N+](=O)[O-])c2)cs1,.,.,.,.,.,97*,94*,57*
N#C/C(=C\c1ccc([N+](=O)[O-])o1)c1nc2ccccc2[nH]1,?,49,25,31,100*,97*,70*,61*
CC(C)(C)n1nnnc1C(c1cccs1)N(Cc1ccc(Cl)cc1)CC1CCCO1 (configuration not stated),27,58*,-2,18,7,56*,57*,70*
O=C1c2ccccc2C(=O)N1c1ncc(Cc2ccc(Cl)cc2)s1,-1,.,.,.,-6,.,.,.
CC(C)(C)CC(=O)N1CCN(Cc2ccc3c(c2)OCO3)CC1,-16,-14,-107,-4,9,-8,.,.
CC(C)C(=O)Nc1ccc(C(=O)NNC(=S)NC(=O)c2ccco2)cc1,10,-8,-6,27,2,4,.,.
CCCCC[C@H](O)/C=C/[C@H]1CCC(=O)[C@@H]1CCCCCCC(=O)N1CCCCC1CO (some centres not stated),19,5,-3,6,-2,60*,44*,54*
CCOCCOC(=O)c1[nH]c2c(c1C)C(=O)CC(c1ccccc1)C2 (configuration not stated),55,19,-4,-5,42,50*,56*,96*
O=C(N/N=C/c1c[nH]c2ccccc12)c1cc(Br)ccc1O,1,-9,13,-1,.,-14,.,.
SMILES,CSC inhib,T cruzi inh,Calb FLC,SKKanGAS inh,Beta apoptosis,Mdm2 MdmX PPI,Mdm2 MdmX conf,FLuc counter
COc1ccc2cc3c(N)nn(C(=O)C4CCC(C(C)(C)C)CC4)c3nc2c1 (configuration not stated),59,29,7,93*,-27,94*,88*,11
CC(=O)c1cccc(NS(C)(=O)=O)c1,1,-19,-13,-7,-1,12,.,.
COc1ccccc1N1CCN(C(=O)c2ccc3[nH]c(C)c(C)c3c2)CC1,56,2,-5,8,6,51*,63*,66*
COc1ccc(C(=O)Nc2cc(C)on2)cc1,.,-5,-7,-14,-1,-28,.,.
Cc1onc(-c2ccccc2Cl)c1C(N)=O,3,-24,12,-4,-3,1,.,.
COc1ccc2nc(/N=C(\N)NC(=O)C(C)(C)C)nc(C)c2c1,1,24,-1,21,-1,-2,.,.
c1ccc2c(-c3ccc(OCCN4CCCCC4)cc3)c(-c3ccsc3)sc2c1,103*,.,.,.,7,68*,25,.
CCC[C@@H]1C[C@@]1(CCC)[C@@H](NP(=O)(c1ccccc1)c1ccccc1)c1ccc(C(=O)OC)cc1,-11,44,17,97*,.,75*,39,73*
O=C(Nc1nc(-c2cc(Cl)sc2Cl)cs1)c1ccc(Br)s1,39,34,25,6,.,80*,7,.
Cn1c(=N)n(CC(=O)c2ccc(Br)s2)c2ccccc21,0,-8,-18,1,-3,12,.,.
O=C(Nc1ccccc1)NN(C(=O)CCl)c1ccccc1,?,-2,-1,-3,-41,100*,76*,58*
COc1ccccc1CCNC(=O)CSc1nc(-c2ccco2)cc(C(F)(F)F)n1,7,7,2,-4,.,76*,43*,83*
CCC[C@@H](CN[C@@H](CNC)[C@H](C)CC)NCC1CCC(C(C)(C)C)CC1 (some centres not stated),44,44,-31,1,62,99*,100*,2
Cc1ccc(-c2csc3ncnc(NCCN4CCOCC4)c23)cc1,0,-14,-14,-3,-3,54*,32,.
